Here are results for 22 compounds from ChEMBL document CHEMBL4368897, “Using 2-aminobenzimidazole derivatives to inhibit Mycobacterium smegmatis biofilm formation” (Medchemcomm, 2019).

The subject of data set [1] is Mycolicibacterium smegmatis. Description: Antibiofilm activity against Mycobacterium smegmatis str. MC2 155 ATCC 700084 assessed as inhibition of biofilm formation incubated for 48 hrs by crystal violet reporter assay. The following applies: for IC50: Mycolicibacterium smegmatis, MC2 155 ATCC 700084, 48 h. The format is functional, organism-based. The procedure, abridged: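 48 h culture subcultured to 0.01 in M9 minimal salts medium containing compound. Incubated in PVC plates, stationary, 37 °C, 48 hr. Wells washed with water, stained 30 min with 0.1% crystal violet, and eluted with 95% ethanol for 10 min. OD540 read; % inhibition taken versus untreated wells. Duplicate wells, at least two separate runs.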

Data set [2] relates to Mycolicibacterium smegmatis. The data set can be described thus: Antimicrobial activity against Mycobacterium smegmatis str. MC2 155 ATCC 700084 assessed as inhibition of planktonic bacteria growth incubated for 48 hrs by broth microdilution method. The format is organism-based. The procedure, abridged:
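48 h preculture in 7H9 (ADC, 0.5% Tween 80) used to inoculate fresh 7H9 at 5 × 10^5 CFU mL-1 (OD600 0.006). Compounds added from 100 mM DMSO-d6 stocks and twofold serially diluted. Incubated stationary at 37 °C for 48 h, then 6 h more with alamarBlue. MIC = lowest concentration without visible growth. Duplicate, at least two separate runs.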
(Broth dilution looks for growth in wells or tubes with falling amounts of substance.)

The test system of data set [3] is Mycolicibacterium smegmatis. Description: Potentiation of ampicillin-induced antimicrobial activity against Mycobacterium smegmatis str. MC2 155 ATCC 700084 assessed as fold reduction in ampicillin MIC at 20 uM incubated for 48 hrs by broth microdilution method. The format is functional.
In data set [4] the test system is Mycolicibacterium smegmatis. The data set can be described thus: Potentiation of cefotaxime-induced antimicrobial activity against Mycobacterium smegmatis str. MC2 155 ATCC 700084 assessed as fold reduction in cefotaxime MIC at 20 uM incubated for 48 hrs by broth microdilution method. In kind it is functional.

Broadly, the IC50 is the point on the concentration scale where inhibition reaches its midpoint.

Converted amounts (≈) assume the structure as drawn.

Take `CCCCCc1ccc(C(=O)Nc2ccc3[nH]c(N)nc3c2)cc1`: the IC50 in data set [1] was 13.6 µM. Further, the MIC in data set [2] was 150 µM (≈ 48.4 µg/mL).

`CCCCCc1ccc(C(=O)Nc2ccc3c(c2)nc(N)n3CCCCc2ccccc2)cc1`: the IC50 in data set [1] stood at 4.3 µM. Besides, the MIC in data set [2] is 100 µM (≈ 45.5 µg/mL).

Consider `CCCCCc1ccc(C(=O)Nc2ccc3c(c2)nc(N)n3CCc2cccc(OC)c2)cc1`, for which the IC50 in data set [1] worked out at 12.5 µM. Moreover, the MIC in data set [2] turned out to be 200 µM (≈ 91.3 µg/mL).

Turning to `CCCCCc1ccc(C(=O)Nc2ccc3c(c2)nc(N)n3Cc2ccccc2)cc1`, the IC50 in data set [1] worked out at 12.2 µM. The MIC in data set [2] worked out at 100 µM (≈ 41.3 µg/mL).

Turning to `CCCCCCn1c(N)nc2cc(NC(=O)c3ccc(CCCCC)cc3)ccc21`, in data set [1], the IC50 turned out to be 25.6 µM. Besides, in data set [2], the MIC is greater than 200 µM.

As for `CCCCCc1ccc(C(=O)Nc2ccc3c(c2)nc(N)n3CCc2ccccc2)cc1`, the IC50 in data set [1] worked out at 5.4 µM. The MIC in data set [2] is 100 µM (≈ 42.7 µg/mL).

With `CCCCCc1ccc(C(=O)Nc2ccc3c(c2)nc(N)n3CCc2ccc(OC)cc2)cc1`, the IC50 in data set [1] was found to be 8.8 µM. Further, the MIC in data set [2] amounted to 120 µM (≈ 54.8 µg/mL).

Regarding `CCCCCc1ccc(C(=O)Nc2ccc3c(c2)nc(N)n3CCCC)cc1`, the IC50 in data set [1] came out at 22.4 µM. Also, in data set [2], the MIC is greater than 200 µM.

Turning to `CCCCCc1ccc(C(=O)Nc2ccc3c(c2)nc(N)n3Cc2ccc(OC)cc2)cc1`, in data set [1], the IC50 was 12.5 µM. Besides, in data set [2], the MIC is greater than 200 µM.

With `CCCCCc1ccc(C(=O)Nc2ccc3c(c2)nc(N)n3CCCc2ccccc2)cc1`, in data set [3], the “fold change (FC)” value worked out at 16. Further, the “fold change (FC)” value in data set [4] was 128. Further, in data set [1], the MBIC50 was 8 µM and the IC50 turned out to be 3.5 µM. In data set [2], the MIC was 60 µM (≈ 26.4 µg/mL).

For `CCCCCc1ccc(C(=O)Nc2ccc3c(c2)nc(N)n3CCc2ccccc2OC)cc1`, the IC50 in data set [1] was 11.3 µM. Moreover, in data set [2], the MIC came to 120 µM (≈ 54.8 µg/mL).

As for `Nc1nc2cc(NC(=O)Nc3ccc(Cl)c(Cl)c3)ccc2n1CCCc1ccccc1`, the “fold change (FC)” value in data set [3] and in data set [4] was 2 in each case. The IC50 in data set [1] stood at 2.6 µM. Moreover, in data set [2], the MIC is 100 µM (≈ 45.4 µg/mL).

As to `Nc1nc2cc(C(=O)Nc3ccc(Cl)c(Cl)c3)ccc2n1CCCc1ccccc1`, in data set [1], the IC50 was 8.6 µM. The MIC in data set [2] was 200 µM (≈ 87.9 µg/mL).

On to `Nc1nc2cc(NC(=O)c3cc(Cl)cc(Cl)c3)ccc2n1CCCc1ccccc1`, for which the IC50 in data set [1] was determined as 9.4 µM. Besides, the MIC in data set [2] turned out to be 200 µM (≈ 87.9 µg/mL).

Regarding `Nc1nc2cc(NC(=O)c3ccc(Cl)c(Cl)c3)ccc2n1CCCc1ccccc1`, the 50% inhibitory concentration (IC50) in data set [1] is 8.8 µM. Also, in data set [2], the MIC turned out to be 200 µM (≈ 87.9 µg/mL).

Consider `CCCCCCCCCn1c(N)nc2cc(NC(=O)c3ccc(CCCCC)cc3)ccc21`, for which the IC50 in data set [1] stood at 23.2 µM. Moreover, in data set [2], the MIC came to 200 µM (≈ 89.7 µg/mL).

With `CCCCCc1ccc(C(=O)Nc2ccc3c(c2)nc(N)n3CCCc2ccccc2Br)cc1`, the IC50 in data set [1] was 10.5 µM. The MIC in data set [2] was 120 µM (≈ 62.3 µg/mL).

As to `CCCCCc1ccc(C(=O)Nc2ccc3c(c2)nc(N)n3CCCc2ccc(OC)cc2)cc1`, the “fold change (FC)” value was found to be 4 in data set [3] and 16 in data set [4]. Moreover, in data set [1], the IC50 turned out to be 4.3 µM. Besides, the MIC in data set [2] was 100 µM (≈ 47.1 µg/mL).

On to `CCCCCc1ccc(C(=O)Nc2ccc3c(c2)nc(N)n3CCCc2ccc(Cl)cc2)cc1`, for which the “fold change (FC)” value was 4 in data set [3] and 8 in data set [4]. Moreover, the IC50 in data set [1] came out at 6.4 µM. Moreover, in data set [2], the MIC worked out at 120 µM (≈ 57 µg/mL).

Regarding `CCCCCc1ccc(C(=O)Nc2ccc3c(c2)nc(N)n3CCCc2cccc(Br)c2)cc1`, the IC50 in data set [1] was 9.2 µM. For the same compound, the MIC in data set [2] is 100 µM (≈ 51.9 µg/mL).

Turning to `CCCCCc1ccc(C(=O)Nc2ccc3c(c2)nc(N)n3CCCc2ccc(Br)cc2)cc1`, the “fold change (FC)” value in data set [3] was found to be 4; in data set [4] it was 16. The IC50 in data set [1] is 6.2 µM. The MIC in data set [2] came to 100 µM (≈ 51.9 µg/mL).

In the case of `CCCCCc1ccc(C(=O)Nc2ccc3c(c2)nc(N)n3CCCc2ccc(F)cc2)cc1`, the “fold change (FC)” value in data set [3] was 4; in data set [4] it was 64. Moreover, the IC50 in data set [1] is 3.6 µM. In addition, in data set [2], the MIC is 120 µM (≈ 55 µg/mL).
